Compound activity (PubChem BioAssay)
Rows were chosen to be rich in hits. Some 1.1% of all compounds tested hit in one or more screens of this group.
G6PDH counter – L. mesenteroides G6PDH inhibition counter-screen. actives 0.12% (n = 200,000). Purified L. mesenteroides G6PDH, diaphorase/resazurin coupled fluorescence, 45 min. inhibition, % at 5 µM; in the data active means inhibition above about 50%
PMI act hi M6P – activators of human phosphomannose isomerase at near-saturating mannose 6-phosphate | P34949 | coupled PMI enzyme assay, resazurin fluorescence, 20 min; hits give high values; 1 = untreated enzyme, 0 = substrate-free blank | activation factor at 20 µM | actives 0.34% (n = 190,000) | AID 1216;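 active means activation factor of 2 or more at 20 µM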
Target sequence (P34949 whole entry, looked up): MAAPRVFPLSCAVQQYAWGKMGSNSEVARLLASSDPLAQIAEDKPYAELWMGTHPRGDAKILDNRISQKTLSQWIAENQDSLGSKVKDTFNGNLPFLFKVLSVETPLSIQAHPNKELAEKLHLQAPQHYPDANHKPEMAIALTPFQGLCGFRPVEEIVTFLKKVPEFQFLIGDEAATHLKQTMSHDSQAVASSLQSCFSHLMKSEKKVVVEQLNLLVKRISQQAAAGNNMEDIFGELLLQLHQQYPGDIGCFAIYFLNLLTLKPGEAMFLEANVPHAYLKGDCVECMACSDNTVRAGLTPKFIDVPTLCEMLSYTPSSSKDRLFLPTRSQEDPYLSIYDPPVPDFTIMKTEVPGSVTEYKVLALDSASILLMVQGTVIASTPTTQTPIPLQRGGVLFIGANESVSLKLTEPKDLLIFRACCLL
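Technique: Diaphorase-driven resazurin-to-resorufin fluorescence, excitation 544, emission 590 nm | Assay system: Human PMI in coupled enzyme assay | Times: Enzyme reaction with compound 20 min at room temperature | Medium: HEPES-buffered pH 7.4 with magnesium and detergent | Reagent: Mannose-6-phosphate 1.0 mM (near-saturating) plus 0.22 mM NADP+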
Diaph act CS – activates diaphorase or chemically reduces, flagging diaphorase assay artifacts; activation factor at 20 µM; AID 1229; actives 0.005% (n = 190,000); Diaphorase/resazurin coupled assay, resorufin fluorescence, 16 min; hits give high values; 1 = vehicle wells, 0 = NADH-free wells;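 active means diaphorase activity raised at least twofold by the compound at 20 µM; inactive means activation factor below 2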
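Material: Clostridium kluyveri diaphorase, purified enzyme; Quantity: enzyme 0.07 U/mL final; Medium: HEPES pH 7.4 buffer with MgCl2 and Tween 20; Dosing: single compound dose of 20 µM, 1% DMSO final; Schedule: 16 min reaction at room temperature; Measured by: red resorufin fluorescence at 544/590 nm excitation/emission.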
PMI activator – phosphomannose isomerase (human) activation. purified human PMI, coupled resazurin fluorescence, 20 min; hits give high values; 1 = vehicle control, 0 substrate-free wells. activation factor at 20 µM. actives 0.005% (n = 190,000);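 active means activation factor of 2 or more at 20 µM, relative to plate controls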
Diaph inh CS – inhibits diaphorase or chemically oxidizes, flagging diaphorase assay artifacts; actives 0.69% (n = 190,000); diaphorase resazurin-to-resorufin fluorescence, NADH, 16 min; bacterial (C. kluyveri) enzyme, not human; inhibition, % at 20 µM;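 active means primary screen inhibition at 20 µM above a set limit, cut at about 50% in these data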;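 further: plate controls were DMSO with full reaction for no effect and wells lacking NADH for full effect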
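System: Bacterial diaphorase enzyme (C. kluyveri) | Incubation: 16-min room-temperature incubation before reading | Benchmarks: No-NADH positive control and DMSO neutral control | Measured by: Resorufin fluorescence 544/590 nm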
* marks the source's active call; other numbers are inactive results.

Screening CCc1cc(/C(Cc2ccccn2)=N\Nc2ccccc2)c(O)cc1O returned G6PDH counter 0, PMI act hi M6P 2.1*, Diaph act CS 0.8, PMI activator 1.6 and Diaph inh CS 24.
Screening Cc1[nH]c2ccccc2c1N=Nc1ccccc1C(=O)O returned G6PDH counter -1, PMI act hi M6P 1.2, Diaph act CS 0.6, PMI activator 1.3 and Diaph inh CS 35.
For COc1ccccc1Nc1nc(-c2c(C)[nH]c3ccccc23)cs1 the results were G6PDH counter 14, PMI act hi M6P 2*, Diaph act CS 0.8, PMI activator 1.2 and Diaph inh CS 23.
Screening Cc1ccc(C)c(NC(=S)Nc2cccc3cnccc23)c1 returned G6PDH counter 40, PMI act hi M6P 0.6, Diaph act CS 0.4, PMI activator 0.5 and Diaph inh CS 55*.
O=C(O)c1cc(-c2ccc(O)cc2)on1 was read as G6PDH counter 15, PMI act hi M6P 0.9, Diaph act CS 0.3, PMI activator 0.9 and Diaph inh CS 75*.
O=C(O)c1ccc(Cl)c2c1C1C=CCC1C(c1ccccn1)N2 (stereo unspecified) was read as G6PDH counter 13, PMI act hi M6P 1.8, Diaph act CS 0.4, PMI activator 1.6 and Diaph inh CS 56*.
Screening Cc1cc2cc(C(c3nnnn3Cc3ccco3)N3CCc4ccccc4C3)c(=O)[nH]c2cc1C (stereo unspecified) returned G6PDH counter 11, PMI act hi M6P 1.1, Diaph act CS 0.4, PMI activator 0.8 and Diaph inh CS 59*.
`O=C(COC(=O)c1c2c(nc3ccccc13)CCN(Cc1ccccc1)C2)Nc1c(F)cccc1F` gave G6PDH counter 8, PMI act hi M6P 2*, Diaph act CS 0.8, PMI activator 1.3 and Diaph inh CS 24.
For CCOc1ccc(CN(C)CC(=O)Nc2ccc([N+](=O)[O-])cc2Cl)cc1 the results were G6PDH counter -13, PMI act hi M6P 1.1, Diaph act CS 1, PMI activator 1 and Diaph inh CS 1.
`CC(C)(C)c1ccc(-c2nc(C=O)c3ccccn23)cc1` gave G6PDH counter 4, PMI act hi M6P 1, Diaph act CS 1, PMI activator 1 and Diaph inh CS 5.
For O=C(Nc1ccccc1)Nc1cccc2cccnc12 the results were G6PDH counter 8, PMI act hi M6P 0.9, Diaph act CS 0.9, PMI activator 0.8 and Diaph inh CS 11.
Screening O=C(CCC(=O)c1ccc(F)cc1)Nc1ccccc1Cl returned G6PDH counter 4, PMI act hi M6P 0.9, Diaph act CS 0.9, PMI activator 0.9 and Diaph inh CS 13.
`CCc1ccc(-n2c(C)cc(/C=N/NC(=O)c3ccncc3)c2C)cc1` gave G6PDH counter 15, PMI act hi M6P 0.9, Diaph act CS 0.2, PMI activator 1.2 and Diaph inh CS 84*.
For CC(=O)c1ccc2c(c1)C1C=CCC1C(C(=O)O)N2 (stereo unspecified) the results were G6PDH counter 7, PMI act hi M6P 1.6, Diaph act CS 0.2, PMI activator 1.6 and Diaph inh CS 77*.
For C=CCn1c2ccccc2c2nnc(SCN3C(=O)c4ccccc4C3=O)nc21 the results were G6PDH counter 6, PMI act hi M6P 0.9, Diaph act CS 0.8, PMI activator 0.8 and Diaph inh CS 20.
Screening CC(Sc1ccc2c(c1)OCCO2)C(=O)Nc1ccc2c(c1)OCO2 (stereo unspecified) returned G6PDH counter 5, PMI act hi M6P 1, Diaph act CS 0.8, PMI activator 1 and Diaph inh CS 25.
`N#Cc1c(NC(=S)NC(=O)c2ccccc2)sc2c1CCN(CCc1ccccc1)C2` gave G6PDH counter 6, PMI act hi M6P 2.2*, Diaph act CS 0.9, PMI activator 1.6 and Diaph inh CS 13.
`O=C1CCNc2ccc(-c3ccccc3)cc21` gave G6PDH counter 7, PMI act hi M6P 0.8, Diaph act CS 0.7, PMI activator 1 and Diaph inh CS 26.
Screening CSCCC(=O)Nc1nc(-c2ccccn2)cs1 returned G6PDH counter 22, PMI act hi M6P 2.2*, Diaph act CS 1, PMI activator 1.7 and Diaph inh CS 3.
O=C(O)Cc1c[nH]c2cccc(O)c12 was read as G6PDH counter 27, PMI act hi M6P 0.5, Diaph act CS 0.8, PMI activator 0.8 and Diaph inh CS 24.
`O=C(Nc1ccccc1)c1ccsc1` gave G6PDH counter 3, PMI act hi M6P 1.1, Diaph act CS 1.1, PMI activator 1.1 and Diaph inh CS -10.
Cc1cccc(N=Cc2cc3c(cc2[N+](=O)[O-])OCO3)c1 was read as G6PDH counter 7, PMI act hi M6P 0.4, Diaph act CS 0.4, PMI activator 0.5 and Diaph inh CS 61*.
For Cc1nc2c(C(=O)NCCc3ccccc3)c[nH]n2c(=O)c1Cl the results were G6PDH counter 14, PMI act hi M6P 0.4, Diaph act CS 0.2, PMI activator 0.4 and Diaph inh CS 79*.
`CCN(CC)c1ccc(C=Nc2ccc(C)cc2C)c(O)c1` gave G6PDH counter 20, PMI act hi M6P 0.6, Diaph act CS 1.1, PMI activator 1 and Diaph inh CS -14.
CCOc1ccc(NC(=O)C(c2ccccn2)N(C(=O)CCl)c2ccc(OC)cc2)cc1 (stereo unspecified) was read as G6PDH counter 20, PMI act hi M6P 1.1, Diaph act CS 0.4, PMI activator 0.8 and Diaph inh CS 56*.
`Cc1sc2nc(-c3ccccn3)[nH]c(=O)c2c1-c1ccccc1` gave G6PDH counter 4, PMI act hi M6P 1.1, Diaph act CS 1, PMI activator 0.7 and Diaph inh CS 0.
`O=c1c(N2CCOCC2)coc2ccccc12` gave G6PDH counter 11, PMI act hi M6P 2.8*, Diaph act CS 1.3, PMI activator 1.8 and Diaph inh CS -27.
`O=C(O[C@@H]1OC2COC(=O)c3cc(O)c(O)c(O)c3-c3c(cc(O)c(O)c3O)C(=O)O[C@@H]([C@H]1O)[C@@H]2O)c1cc(O)c(O)c(O)c1` gave G6PDH counter 8, PMI act hi M6P 0.8, Diaph act CS 0.4, PMI activator 0.5 and Diaph inh CS 62*.
Cc1ccc(C(NC(=O)C(C)C)c2cc([N+](=O)[O-])c3cccnc3c2O)cc1 (stereo unspecified) was read as G6PDH counter 53*, PMI act hi M6P 0.5, Diaph act CS 0.6, PMI activator 0.9 and Diaph inh CS 39.
Screening S=c1[nH]nc(-c2cc(-c3ccco3)[nH]n2)n1-c1ccccc1Cl returned G6PDH counter 7, PMI act hi M6P 0.8, Diaph act CS 0.3, PMI activator 0.9 and Diaph inh CS 71*.
